These results are taken from ChEMBL document CHEMBL3813617, “An alternative route to the arylvinyltriazole nucleosides” (Bioorg Med Chem Lett, 2016).

SMILES strings stand for the structures. Active and inactive are the calls of the source. No cut-off for these calls is given here.

One data set concerns Vero. Put plainly: Antiviral activity against Influenza A H5N1 virus (A/duck/Novosibirsk/56/05) infected in African green monkey Vero cells assessed as reduction of virus-induced cytopathic effect. It is filed as functional, cell-based. Conditions: Influenza A virus (A/duck/Novosibirsk/56/2005(H5N1)). In general terms: Cytopathic effects are the visible damage that an infection or toxin causes in cultured cells.

The nature of data set [1]: Cytotoxicity against African green monkey Vero E6 cells up to 2 mM. It is filed as cell-based. Particulars: chlorocebus sabaeus.
Another data set has as its system Hepatitis C virus. Put plainly: Antiviral activity against Hepatitis C virus infected in African green monkey Vero cells assessed as reduction of virus-induced cytopathic effect. It is filed as functional, organism-based, Hepacivirus hominis.
For the next data set, the system named is Human alphaherpesvirus 1. Nature of the data set: Antiviral activity against Herpes simplex virus type 1 L2 infected in African green monkey Vero E6 cells assessed as reduction of virus-induced cytopathic effect. It is filed as functional, organism-based. Particulars: Human alphaherpesvirus 1, L2, Vero.
The nature of data set [2]: Cytotoxicity against African green monkey Vero E6 cells. Particulars: chlorocebus sabaeus. It is filed as cell-based. The method, boiled down: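 Cytotoxicity measured in Vero cells, […]; CC50 derived.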

For orientation: IC50 means the concentration at which inhibition is half-maximal. By CC50 is commonly meant the concentration at which the toxic effect on the cells reaches its halfway point.

As to `NC(=O)c1nc(/C=C\c2ccc(F)cc2)n([C@@H]2O[C@H](CO)[C@@H](O)[C@H]2O)n1`, in the data set on Vero, the result was inactive. In data set [1], the Activity entry is reported as “Non-toxic”.
For the compound `NC(=O)c1nc(/C=C/c2ccccc2F)n([C@@H]2O[C@H](CO)[C@@H](O)[C@H]2O)n1` (mixture of isomers), the result in the data set on Vero was inactive. In addition, in data set [1], the Activity entry is on record as “Non-toxic”.
Take `NC(=O)c1nc(/C=C/c2ccc(C(F)(F)F)cc2)n([C@@H]2O[C@H](CO)[C@@H](O)[C@H]2O)n1`: in the data set with Hepatitis C virus, the IC50 was determined as 0.09 µM.
Consider `NC(=O)c1nc(/C=C\c2cccc(F)c2)n([C@@H]2O[C@H](CO)[C@@H](O)[C@H]2O)n1`, for which, in the data set with Vero, the result was inactive. Also, the Activity entry in data set [1] is given as “Non-toxic”.
On to `NC(=O)c1nc(/C=C/c2cccc(F)c2)n([C@@H]2O[C@H](CO)[C@@H](O)[C@H]2O)n1`, for which the result in the data set with Vero was inactive. For the same compound, in the data set on Human alphaherpesvirus 1, the IC50 was determined as 6.9 µM. Further, the Activity result in data set [1] is on record as “Non-toxic”.
Turning to `NC(=O)c1nc(/C=C/c2ccc(F)cc2)n([C@@H]2O[C@H](CO)[C@@H](O)[C@H]2O)n1`, in the data set with Vero, the result was inactive. In addition, the cytotoxic concentration (CC50) in data set [2] was 3.4 µM.
As for `NC(=O)c1nc(/C=C\c2ccc(C(F)(F)F)cc2)n([C@@H]2O[C@H](CO)[C@@H](O)[C@H]2O)n1`, the result in the data set with Vero was inactive. In addition, the Activity entry in data set [1] is reported as “Non-toxic”.
Regarding `NC(=O)c1ncn([C@@H]2O[C@H](CO)[C@@H](O)[C@H]2O)n1` [RIBAVIRIN], in the data set on Human alphaherpesvirus 1, the IC50 came to 10 µM. For the same compound, the CC50 in data set [2] is 0.3 µM.
